Most compounds without a hit are left out; they make up all but 1.9% or so of the library.
MT stabilize HCS: microtubule stabilizers in HeLa cells. HeLa tubulin immunostaining HCS, 24 h; share of cells brighter than vehicle mean+2SD. % tubulin-high responders, % at 10 µM. 200,000 compounds, 0.83% hits. AID 2205;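 active = plate Z-score above 3 for both tubulin-high and condensed-nucleus cell shares, with cell loss under 80%, at 10 µM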;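 also: anti alpha tubulin signal scored within the nucleus-defined area of each cell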
Insulin prom up: MIN6 insulin promoter up-regulation | MIN6 insulin promoter-GFP reporter, high-content imaging; hits give high values | z-score at 5 µM | 190,000 compounds, 0.3% hits | AID 1625;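 active = z-score above 3 at 5 µM with at least 500 cells counted in the well; inconclusive = wells under 500 cells, flagged as cytotoxic or low count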
Autophagy mod: alters autophagy in cells | calls only at 10 µM (by protocol) | AID 463193 | MEF GFP-LC3 puncta imaging; test concentration mostly 10 µM | 190,000 compounds, 0.98% hits;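 active = percentage of spot-positive cells more than 3 SD above its plate mean, without a fluorescence outlier flag or 80% toxicity; inconclusive = no clear call, values can overlap the other calls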
b-catenin transl: alters nuclear translocation of beta-catenin in HeLa cells; immunofluorescence imaging; nuclear translocation activity, % at 5 µM; 190,000 compounds, 0.3% hits; AID 1665;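 active = nuclear translocation activity above 50% at 5 µM, with a well cell count of 50 or more; inconclusive = wells under 50 cells across six images, flagged as toxic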;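 also: per-cell ratio of nuclear to cytoplasmic median beta-catenin stain intensity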
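test system = HeLa cells, endogenous beta-catenin | dosing = single 5 µM dose plus 0.02–20 µM confirmation series | times = compound treatment 24 h, 37°C, 5% CO2 | technique = beta-catenin immunofluorescence imaging with DAPI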
Hits are given with their value; – = inactive; ? = inconclusive; · = no result shown; + = active, no number.

SMILES	MT stabilize HCS	Insulin prom up	Autophagy mod	b-catenin transl
CN(c1ccccc1C(=O)O)S(C)(=O)=O	–	–	–	–
CCOC(=O)Nc1ccc2nc(N3CCCCCC3)sc2c1	·	–	·	84.4
O=C(NC1(C(F)(F)F)NC(=O)N(c2ccc(F)c(Cl)c2)C1=O)c1ccncc1 (stereo not drawn)	–	4.5	–	–
CCOC(=O)N1CCN(C(=O)CSc2nnc(-c3ccc(C(C)(C)C)cc3)o2)CC1	–	·	+	–
COc1ccc(C(C(=O)NCC2CCCO2)N(C(=O)CNC(=O)c2cccs2)c2ccc(C(C)=O)cc2)cc1OC (stereo not drawn)	–	–	–	–
Cc1ccc(-c2cc(C(=O)N3CCCc4ccccc43)c3ccccc3n2)cc1	–	–	–	–
COc1ccc(-c2nc3ncnn3cc2C)cc1F	–	–	–	–
Cn1c(CNC(=O)c2ccc(F)cc2)nc2ccccc21	–	–	–	–
CCOC(=O)c1cc2c(N)c(C(=O)c3cc(C#N)c(SC)nc3C)sc2nc1C	–	–	+	–
O=S(=O)(c1ccc2nc(SCc3ccc(Cl)cc3)[nH]c2c1)N1CCOCC1	–	·	–	–
CCN(CC(=O)NC(C)(C)C)C(=O)C(c1ccccc1)c1ccccc1	–	–	–	–
CCOc1ccccc1N1CCN(C(=O)c2ccccc2)CC1	–	·	–	·
COC(=O)c1sccc1NC(=O)C1CC1	·	–	·	–
Cc1ccc(Nc2nnc(SCC(=O)NCCN3C(=O)CSC3=O)s2)cc1	–	–	–	–
Cc1ccc(-c2csc(/C=C3\SC(C)C(=O)N3CC(=O)Nc3ccccc3F)n2)cc1 (stereo not drawn)	·	–	·	–
Cc1cc(C(F)(F)F)n(-c2nc(C(=O)NN)cs2)n1	–	–	–	–
O=C(CSc1nnc(-c2ccco2)c(-c2ccco2)n1)Nc1ccccc1	–	–	–	–
COC(=O)c1c(C)oc2ccc(N(C(=O)c3ccncc3)S(=O)(=O)c3ccc4ccccc4c3)cc12	27.3	–	–	–
O=C(O)c1ccc(N2C(=O)/C(=C/C=C/c3ccccc3)SC2=S)cc1	–	–	–	–
Cc1c(Cl)c([N+](=O)[O-])nn1Cc1ccc(C(=O)Nc2ccc(Cl)cn2)o1	–	·	–	–
COc1cccc(OC)c1C(=O)NC(=S)Nc1cc(-c2nc3ccccc3[nH]2)ccc1Cl	–	–	–	–
CCOc1ccccc1N1CC(C(=O)Nc2ccc3c(c2)OCCO3)CC1=O (stereo not drawn)	–	–	+	–
COc1ccc(OCc2n(CC(=O)OC3CC(C)CCC3C(C)C)c3ccccc3[n+]2C)cc1 (stereo not drawn)	·	?	·	–
CC(=O)Cn1ncc(Br)c(Br)c1=O	–	·	+	–
CN(C)c1cc(-c2ccccc2)nc(N)n1	12.8	–	–	·
SMILES	MT stabilize HCS	Insulin prom up	Autophagy mod	b-catenin transl
CCOC(=O)c1sc2cc([N+](=O)[O-])cc(SCCO)c2c1N	–	–	+	–
O=C(NCCOc1ccccc1)C(=O)c1c[nH]c2ccccc12	·	–	·	–
Cc1ccc(S(=O)(=O)Cc2ccc(C(=O)N3CCN(c4cc(C)ccc4C)CC3)o2)cc1	28.5	–	–	–
COc1ccccc1/C=C/C(=O)N1CCC(c2ccccc2)C1 (stereo not drawn)	–	–	–	–
CC(C)Cn1c(N)c(C(=O)CSc2nc3ccccc3c(=O)n2CCCN2CCOCC2)c(=O)n(C)c1=O	–	–	+	–
CNC(=S)N(Cc1ccc2c(c1)OCO2)C1CC(=O)N(c2ccc(F)cc2)C1=O (stereo not drawn)	–	–	–	–
Cc1ccnc(NC(=S)NC(=O)/C=C/c2ccco2)c1	21.0	–	–	–
O=[N+]([O-])c1ccc(-c2ccc(/C=N/Nc3nc(N4CCCCC4)nc(N4CCCCC4)n3)o2)cc1	–	·	+	–
COc1ccc(CNCCc2ccc(Cl)cc2)cc1OCc1ccccc1	–	·	+	–
CCCNC(=O)Cn1c(=O)/c(=C\c2ccc(-c3cccc([N+](=O)[O-])c3)o2)s/c1=C\C(=O)C(C)(C)C	–	–	+	–
O=C1CCC(C(=O)NCCCn2ccnc2)N1 (stereo not drawn)	–	–	+	–
O=[N+]([O-])c1ccc(-c2ccc(/C=N/Nc3nc(N4CCCC4)nc(N4CCCC4)n3)o2)cc1	34.7	–	+	–
CCOC(=O)C1=C(C)Nc2ncnn2C1/C=C/c1ccccc1 (stereo not drawn)	–	–	–	–
O=Cc1cc2ccccc2nc1SCc1ccc(Cl)cc1	28	–	–	–
COc1ccccc1CNC(=O)C1CC(c2cccc([N+](=O)[O-])c2)=NO1 (stereo not drawn)	48.5	–	–	–
COc1ccc(COCC(O)CN2CC(C)OC(C)C2)cc1OC (stereo not drawn)	–	–	–	–
C=C(C)COc1ccc(-c2[nH]ncc2-c2ccccc2OC)c(O)c1	28.8	–	–	–
O=C(COc1ccc(S(=O)(=O)N2CCCC2)cc1)Nc1ccc2c(c1)OCCO2	–	–	–	–
N/C(=N\OC(=O)c1csnn1)c1ccc(C(F)(F)F)cc1	·	–	·	–
